Data from ChEMBL document CHEMBL3097988, “Synthesis and characterization of new N-(4-(4-chloro-1H-imidazol-1-yl)-3-methoxyphenyl)amide/sulfonamide derivatives as possible antimicrobial and antitubercular agents” (2014).
Values after ≈ are worked out from the molar mass of the structure shown.

Tests used:
Assay type in all cases: functional
Staphylococcus aureus = assay: Antimicrobial activity against Staphylococcus aureus ATCC 25923 after 16 to 18 hrs by […]
[1] = test system: Mycobacterium tuberculosis; assay: Antimicrobial activity against Mycobacterium tuberculosis H37Rv ATCC 27294 after 7 days by resazurin assay; settings: H37Rv ATCC 27294, 168 h
Procedure, shortened: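 Resazurin microtitre assay. Cultures were grown in Middlebrook 7H9 with 10% OADC and added to fresh medium in 96-well plates. Test compounds came from 2 mg/mL DMF stocks, with DMF-only controls. Plates were incubated 7 days at 37 °C, then resazurin was added and read after 1 h at 37 °C. MIC was the lowest concentration preventing the blue-to-pink change.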

[2] = test system: Mycobacterium tuberculosis; assay: Antimicrobial activity against Mycobacterium tuberculosis H37Rv ATCC 27294 at 1 to 100 ug/ml after 7 days by resazurin assay
Procedure, shortened: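 Preliminary screen at three concentrations (1, 10 and 100) by resazurin microtitre assay. Cultures were grown in Middlebrook 7H9 with 10% OADC, and compounds came from 2 mg/mL DMF stocks with DMF controls. Plates were incubated 7 days at 37 °C, and resazurin colour was read after 1 h. Inhibition was scored as no blue-to-pink change.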

Escherichia coli = assay: Antimicrobial activity against Escherichia coli ATCC 25922 after 16 to 18 hrs by […]
[3] = test system: Mycolicibacterium fortuitum; assay: Antimicrobial activity against Mycobacterium fortuitum ATCC 19542 after 7 days by resazurin assay; settings: ATCC 19542, 168 h
Rhizopus = assay: Antimicrobial activity against Rhizopus sp. after 3 to 4 days by serial plate dilution method
Procedure, shortened: (§1)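 Fungal MIC by serial plate dilution. Sabouraud agar (peptone, D-glucose, agar; pH 5.7) plates seeded with saline spore suspension, dried 1 h at 37 °C. Wells punched and filled with compound in DMSO; DMSO-only control. Triplicate plates held 3–4 days at 37 °C; inhibition zone diameter measured. Amphotericin B positive control. Tested range […] per mL.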

Klebsiella pneumoniae = assay: Antimicrobial activity against Klebsiella pneumoniae ATCC 13883 after 16 to 18 hrs by serial plate dilution method
Procedure, shortened: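 Bacterial MIC by serial dilution in Mueller-Hinton broth adjusted to pH 5.0 with phosphate buffer. Tubes inoculated with standardized bacterial suspension, incubated 16–18 h at 37 °C. MIC read as lowest concentration with no visible growth. Range […] per mL. DMSO as negative control, ciprofloxacin as positive control.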

Candida albicans = assay: Antimicrobial activity against Candida albicans after 3 to 4 days by serial plate dilution method; procedure, shortened: as §1
Aspergillus flavus = assay: Antimicrobial activity against Aspergillus flavus after 3 to 4 days by serial plate dilution method; procedure, shortened: as §1
[4] = test system: Mycolicibacterium smegmatis; assay: Antimicrobial activity against Mycobacterium smegmatis (MC2) ATCC 19420 after 7 days by resazurin assay; settings: (MC2) ATCC 19420, 168 h

With `COc1cc(NC(=O)c2cc(F)cc(C(F)(F)F)c2)ccc1-n1cnc(Cl)c1` the MIC (Staphylococcus aureus) was 128 µg/mL (≈ 309 µM), the MIC [1] was 10 µg/mL (≈ 24.2 µM) and the “inhibition (INH)” value [2] was 90%. It also gave an MIC (Escherichia coli) of 128 µg/mL (≈ 309 µM), an MIC [3] of 10 µg/mL (≈ 24.2 µM) and an MIC (Rhizopus) of 128 µg/mL (≈ 309 µM). It also gave an MIC (Klebsiella pneumoniae) of 64 µg/mL (≈ 155 µM), an MIC (Candida albicans) of 64 µg/mL (≈ 155 µM) and an MIC (Aspergillus flavus) of 256 µg/mL (≈ 619 µM).

With `COc1cc(NS(=O)(=O)c2ccc(Cl)cc2Cl)ccc1-n1cnc(Cl)c1` the MIC (Staphylococcus aureus) was 8 µg/mL (≈ 18.5 µM), the MIC [1] was 5 µg/mL (≈ 11.6 µM) and the “inhibition (INH)” value [2] was under 90%. For the same molecule, the MIC (Escherichia coli) was 4 µg/mL (≈ 9.24 µM), the MIC (Rhizopus) was 128 µg/mL (≈ 296 µM) and the MIC (Klebsiella pneumoniae) was 64 µg/mL (≈ 148 µM). For the same molecule, the MIC (Candida albicans) was 128 µg/mL (≈ 296 µM) and the MIC (Aspergillus flavus) was 64 µg/mL (≈ 148 µM).

For `COc1cc(NC(=O)c2ccccc2)ccc1-n1cnc(Cl)c1`, the MIC (Staphylococcus aureus) was 128 µg/mL (≈ 391 µM), the MIC [1] was 5 µg/mL (≈ 15.3 µM) and the “inhibition (INH)” value [2] was under 90%. The MIC (Escherichia coli) was 256 µg/mL (≈ 781 µM), the MIC [4] was 10 µg/mL (≈ 30.5 µM) and the MIC (Rhizopus) was 128 µg/mL (≈ 391 µM). It also gave an MIC (Klebsiella pneumoniae) of 128 µg/mL (≈ 391 µM), an MIC (Candida albicans) of 256 µg/mL (≈ 781 µM) and an MIC (Aspergillus flavus) of 256 µg/mL (≈ 781 µM).

For `COc1cc(F)c(S(=O)(=O)Nc2ccc(-n3cnc(Cl)c3)c(OC)c2)c(C(F)(F)F)c1`, the MIC (Staphylococcus aureus) was 64 µg/mL (≈ 133 µM), the MIC [1] was 5 µg/mL (≈ 10.4 µM) and the “inhibition (INH)” value [2] was under 90%. The MIC (Escherichia coli) was 128 µg/mL (≈ 267 µM), the MIC [4] was 10 µg/mL (≈ 20.8 µM) and the MIC (Rhizopus) was 256 µg/mL (≈ 534 µM). The MIC (Klebsiella pneumoniae) was 32 µg/mL (≈ 66.7 µM), the MIC (Candida albicans) was 128 µg/mL (≈ 267 µM) and the MIC (Aspergillus flavus) was 128 µg/mL (≈ 267 µM).

`COc1cc(F)c(C(=O)Nc2ccc(-n3cnc(Cl)c3)c(OC)c2)c(F)c1` was tested, and the MIC (Staphylococcus aureus) was 256 µg/mL (≈ 650 µM), the MIC [1] was 5 µg/mL (≈ 12.7 µM) and the “inhibition (INH)” value [2] was under 90%. For the same molecule, the MIC (Escherichia coli) was over 256 µg/mL, the MIC (Rhizopus) was over 256 µg/mL and the MIC (Klebsiella pneumoniae) was 128 µg/mL (≈ 325 µM). The MIC (Candida albicans) was 256 µg/mL (≈ 650 µM) and the MIC (Aspergillus flavus) was 256 µg/mL (≈ 650 µM).

In the case of `COc1cc(NC(=O)c2cccc(C(C)C#N)c2)ccc1-n1cnc(Cl)c1` (configuration not stated), the MIC (Staphylococcus aureus) is reported as 256 µg/mL (≈ 672 µM), the MIC [1] is reported as 2.5 µg/mL (≈ 6.56 µM) and the “inhibition (INH)” value [2] is reported as 90%. The MIC (Escherichia coli) was over 256 µg/mL, the MIC [3] was 10 µg/mL (≈ 26.3 µM) and the MIC (Rhizopus) was 128 µg/mL (≈ 336 µM). The MIC (Klebsiella pneumoniae) was 128 µg/mL (≈ 336 µM), the MIC (Candida albicans) was 128 µg/mL (≈ 336 µM) and the MIC (Aspergillus flavus) was 256 µg/mL (≈ 672 µM).

With `CO[C@H]1/C=C/O[C@@]2(C)Oc3c(C)c(O)c4c(O)c(c(/C=N/N5CCN(C)CC5)c(O)c4c3C2=O)NC(=O)/C(C)=C\C=C\[C@H](C)[C@H](O)[C@@H](C)[C@@H](O)[C@@H](C)[C@H](OC(C)=O)[C@@H]1C` [RIFAMPIN] the MIC [1] was 0.5 µg/mL (≈ 0.608 µM), the “inhibition (INH)” value [2] was 95% and the MIC [4] was 1.5 µg/mL (≈ 1.82 µM). The MIC [3] was 1.5 µg/mL (≈ 1.82 µM).

With `COc1cc(NC(=O)c2c(F)ccc(C(F)(F)F)c2Cl)ccc1-n1cnc(Cl)c1` the MIC (Staphylococcus aureus) was over 256 µg/mL, the MIC [1] was 2.5 µg/mL (≈ 5.58 µM) and the “inhibition (INH)” value [2] was under 90%. For the same molecule, the MIC (Escherichia coli) was 128 µg/mL (≈ 286 µM), the MIC [4] was 2.5 µg/mL (≈ 5.58 µM) and the MIC (Rhizopus) was 128 µg/mL (≈ 286 µM). It also gave an MIC (Klebsiella pneumoniae) of 256 µg/mL (≈ 571 µM), an MIC (Candida albicans) of 128 µg/mL (≈ 286 µM) and an MIC (Aspergillus flavus) of over 256 µg/mL.

For `COc1cc(NS(=O)(=O)C2(c3ccc(Cl)cc3)CC2)ccc1-n1cnc(Cl)c1`, the MIC (Staphylococcus aureus) was 128 µg/mL (≈ 292 µM), the MIC [1] was 1.25 µg/mL (≈ 2.85 µM) and the “inhibition (INH)” value [2] was 90%. The MIC (Escherichia coli) was 64 µg/mL (≈ 146 µM), the MIC [3] was 10 µg/mL (≈ 22.8 µM) and the MIC (Rhizopus) was 128 µg/mL (≈ 292 µM). For the same molecule, the MIC (Klebsiella pneumoniae) was 128 µg/mL (≈ 292 µM), the MIC (Candida albicans) was 128 µg/mL (≈ 292 µM) and the MIC (Aspergillus flavus) was 64 µg/mL (≈ 146 µM).

`NNC(=O)c1ccncc1` [ISONIAZID] was tested, and the MIC [1] was 0.7 µg/mL (≈ 5.1 µM), the “inhibition (INH)” value [2] was 95% and the MIC [4] was 50 µg/mL (≈ 365 µM). The MIC [3] was 12.5 µg/mL (≈ 91.1 µM).

With `COc1cc(NC(=O)c2ccco2)ccc1-n1cnc(Cl)c1` the MIC (Staphylococcus aureus) was over 256 µg/mL, the MIC [1] was 5 µg/mL (≈ 15.7 µM) and the “inhibition (INH)” value [2] was under 90%. It also gave an MIC (Escherichia coli) of 128 µg/mL (≈ 403 µM), an MIC (Rhizopus) of over 256 µg/mL and an MIC (Klebsiella pneumoniae) of over 256 µg/mL. It also gave an MIC (Candida albicans) of over 256 µg/mL and an MIC (Aspergillus flavus) of 128 µg/mL (≈ 403 µM).

For `COc1ccc(C(=O)Nc2ccc(-n3cnc(Cl)c3)c(OC)c2)cc1OC`, the MIC (Staphylococcus aureus) was over 256 µg/mL, the “inhibition (INH)” value [2] was 0% and the MIC (Escherichia coli) was 256 µg/mL (≈ 660 µM). The MIC (Rhizopus) was 256 µg/mL (≈ 660 µM), the MIC (Klebsiella pneumoniae) was 256 µg/mL (≈ 660 µM) and the MIC (Candida albicans) was over 256 µg/mL. For the same molecule, the MIC (Aspergillus flavus) was 128 µg/mL (≈ 330 µM).

`COc1cc(NC(=O)C2(c3ccc(Cl)cc3)CC2)ccc1-n1cnc(Cl)c1` was tested, and the MIC (Staphylococcus aureus) was 64 µg/mL (≈ 159 µM), the MIC [1] was 2.5 µg/mL (≈ 6.21 µM) and the “inhibition (INH)” value [2] was under 90%. The MIC (Escherichia coli) was 128 µg/mL (≈ 318 µM), the MIC [4] was 2.5 µg/mL (≈ 6.21 µM) and the MIC (Rhizopus) was over 256 µg/mL. The MIC (Klebsiella pneumoniae) was 256 µg/mL (≈ 636 µM), the MIC (Candida albicans) was over 256 µg/mL and the MIC (Aspergillus flavus) was 256 µg/mL (≈ 636 µM).
